Measured values from different studies.
Protocols differ between the studies behind these lines.
Target: Wee1-like protein kinase (WEE1, Homo sapiens, UniProt P30291)

With `Cc1ccc(Nc2nccc(N(C)c3ccc4c(C)n(C)nc4c3)n2)cc1S(N)(=O)=O` the remaining activity was 95.3% (enzyme activity; inhibitor; 0.5 µM).
With `Nc1cnc(N2CCc3cc(S(=O)(=O)Nc4c(F)cc(Cl)cc4F)cc(N4CCCC4=O)c32)nc1` the remaining binding was 72% (cell-free assay; competition with immobilised ligand; 1 µM).
`CN1CC(Oc2cnc(C#N)cc2-c2ccn3nc(NC(=O)C4CC4)cc3c2)C1` gave an inhibition of 2% (enzyme activity; inhibitor; 1 µM).
For `Nc1nc(Nc2ccc(S(N)(=O)=O)cc2)nn1C(=O)c1c(F)cccc1F`, the remaining signal was 83.6% (cell-free assay; 0.5 µM).
For `CC1=C(C#N)[C@@H](c2ccc3[nH]nc(C)c3c2)C(C#N)=C(c2ccc(Cl)cc2)N1`, the remaining binding was 100% (cell-free assay; competition with immobilised ligand; 1 µM).
`Cc1cc(NC(=O)c2cccc3cc(-c4cccc5[nH]nc(N)c45)ccc23)ccc1F` gave an activity vs control of 97% (enzyme activity; inhibitor; 0.1 µM).
`Nc1ncnc2occ(-c3ccc(NC(=O)Nc4cc(C(F)(F)F)ccc4F)cc3)c12` gave a remaining signal of 17% (cell-free assay; inhibitor; 20 µM).
With `O=C1NC(=O)c2cc(Nc3ccc(F)cc3)c(Nc3ccc(F)cc3)cc21` the remaining signal was 99.6% (cell-free assay; 0.5 µM).
`O=C(Nc1cnn(-c2csc(C(=O)NC3COC3)c2)c1)Nc1c(F)cccc1Cl` has a remaining activity of 85.2% (enzyme activity; inhibitor; 5 µM).
`O=C1Nc2ccc(Cl)cc2C1=Cc1cc(Cl)c(O)c(Cl)c1` has a remaining signal of 79.1% (cell-free assay; 0.5 µM).
`Cc1c(C(=O)O)cc(-c2ccc(C3CCNCC3)cc2)c2ccc(-c3ccc(C(F)(F)F)cc3)cc12` has a remaining binding of 80% (binding; competition with immobilised ligand; 1 µM).
`CNc1cc(Oc2cc(C(=O)Nc3cc(N4CCN(C)CC4)cc(C(F)(F)F)c3)ccc2C)ncn1` gave an inhibition of -10.9% (target engagement in cells; inhibitor; chemoproteomics; Huh-7; 1 µM).
With `Cc1cnc(NC2CCOCC2)nc1-n1cnc(C(=O)NC(CN)c2cc(F)cc(Cl)c2)c1` (stereo not shown) the remaining activity was 101% (enzyme activity; inhibitor; radiometric; 1 µM).
`O=C(O)[C@H]1[C@H](Cn2nnc3ccccc3c2=O)CC[C@@H]1C(=O)c1ccc(OCCC2CCOCC2)cc1` gave a remaining binding of 100% (cell-free assay; competition with immobilised ligand; 1 µM).
For `COc1cc(Cl)c(C(=O)N[C@@H](CN[C@H]2CC[C@@H](N)CC2)Cc2ccc(C#N)cc2)cc1-c1ccc(CN[C@H](C)c2ccc(C)cc2)o1`, the remaining activity was 102% (enzyme activity; inhibitor; 1 µM).
`CC(C)(C)c1nc(-c2cccc(NS(=O)(=O)c3c(F)cccc3F)c2F)c(-c2ccnc(N)n2)s1` has a remaining activity of 91% (enzyme activity; inhibitor; radiometric; 1 µM).
